Assay results from ChEMBL document CHEMBL1255443, “CEM-101 activity against Gram-positive organisms” (Antimicrob Agents Chemother, 2010).
The source made the active and inactive calls.

Tests used:
[1] = test system: Staphylococcus aureus; experiment: Antibacterial activity against Staphylococcus aureus ATCC 29213 assessed as bactericidal at 8 times MIC in 24 hrs by time kill study; type: functional, organism-based
How it was run: (§1)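 Time-kill assay following earlier published methods. Each agent tested at 2×, 4× and 8× its MIC for the strain. Viable colony counts taken at 0, 2, 4, 8 and 24 h. Bactericidal activity defined as a ≥3 log10 CFU/ml drop from the starting inoculum within 24 h.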

[2] = test system: Streptococcus mitis; experiment: Antibacterial activity against Streptococcus mitis 112-1885A assessed as bactericidal at 8 times MIC in 24 hrs by time kill study; type: functional, organism-based; how it was run: as §1
[3] = test system: Streptococcus mitis; experiment: Antibacterial activity against Streptococcus mitis 112-1885A assessed as bactericidal at 4 times MIC in 24 hrs by time kill study; type: functional, organism-based; how it was run: as §1
[4] = test system: Staphylococcus epidermidis; experiment: Antibacterial activity against Staphylococcus epidermidis 2777A assessed as bacteriostatic by time kill study
[5] = test system: Streptococcus mitis; experiment: Antibacterial activity against Streptococcus mitis 112-1885A assessed as bactericidal at 2 times MIC in 24 hrs by time kill study; type: functional, organism-based; how it was run: as §1
[6] = test system: Streptococcus pyogenes; experiment: Antibacterial activity against Streptococcus pyogenes 117-1612A assessed as bactericidal at 8 times MIC in 24 hrs by time kill study; type: functional, organism-based; how it was run: as §1
[7] = test system: Streptococcus pneumoniae; experiment: Antibacterial activity against Streptococcus pneumoniae ATCC 49619 assessed as bactericidal at 8 times MIC in 24 hrs by time kill study; type: functional, organism-based; how it was run: as §1
[8] = test system: Streptococcus pneumoniae; experiment: Antibacterial activity against Streptococcus pneumoniae ATCC 49619 assessed as bactericidal at 2 times MIC in 24 hrs by time kill study; type: functional, organism-based; how it was run: as §1
[9] = test system: Streptococcus pneumoniae; experiment: Antibacterial activity against Streptococcus pneumoniae ATCC 49619 assessed as bactericidal at 4 times MIC in 24 hrs by time kill study; type: functional, organism-based; how it was run: as §1
[10] = test system: Enterococcus faecalis; experiment: Antibacterial activity against Enterococcus faecalis ATCC 29212 assessed as bacteriostatic by time kill study; type: functional, organism-based; how it was run: as §1
[11] = test system: Streptococcus pneumoniae; experiment: Antimicrobial activity against Streptococcus pneumoniae 075-241B after passaging with CEM-101 by broth microdilution method; type: functional
How it was run: (§2)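 Multistep resistance selection by CLSI reference broth microdilution. The full content of the last well showing growth was resuspended in broth to a 0.5 McFarland standard, and 5 × 10^5 CFU/ml was used for the next MIC panel, repeated over 7 passage days. Reversion was checked by three consecutive drug-free agar passages, followed by a final broth microdilution MIC. A ≥8-fold MIC change from initial counted as significant resistance.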

[12] = test system: Staphylococcus aureus; experiment: Antibacterial activity against Staphylococcus aureus ATCC 29213 assessed as bactericidal at 4 times MIC in 24 hrs by time kill study; type: functional, organism-based; how it was run: as §1
[13] = test system: Staphylococcus aureus; experiment: Antimicrobial activity against Staphylococcus aureus 024-11490A after passaging with CEM-101 by broth microdilution method; type: functional; how it was run: as §2
[14] = test system: Streptococcus pyogenes; experiment: Antibacterial activity against Streptococcus pyogenes 088-11708A assessed as bactericidal at 8 times MIC in 24 hrs by time kill study; type: functional, organism-based; how it was run: as §1
[15] = test system: Enterococcus faecalis; experiment: Antimicrobial activity against Enterococcus faecalis 067-6633A after passaging with CEM-101 by broth microdilution method; type: functional; how it was run: as §2
[16] = test system: Staphylococcus epidermidis; experiment: Antibacterial activity against Staphylococcus epidermidis assessed as log cell killing at 8 times MIC in 24 hrs by time kill study; type: functional; how it was run: as §1
[17] = test system: Staphylococcus aureus; experiment: Antimicrobial activity against Staphylococcus aureus 117-453D after passaging with CEM-101 by broth microdilution method; type: functional; how it was run: as §2
[18] = test system: Streptococcus pneumoniae; experiment: Antimicrobial activity against Streptococcus pneumoniae ATCC 49619 after passaging with CEM-101 by broth microdilution method; type: functional; how it was run: as §2
[19] = test system: Staphylococcus epidermidis; experiment: Antibacterial activity against Staphylococcus epidermidis 2777A assessed as bactericidal at 4 times MIC in 24 hrs by time kill study
[20] = test system: Enterococcus faecium; experiment: Antimicrobial activity against Enterococcus faecium 086-15387A after passaging with CEM-101 by broth microdilution method; type: functional; how it was run: as §2
[21] = test system: Staphylococcus aureus; experiment: Antimicrobial activity against Staphylococcus aureus ATCC 29213 after passaging with CEM-101 by broth microdilution method; type: functional; how it was run: as §2
[22] = test system: Staphylococcus aureus; experiment: Antibacterial activity against Staphylococcus aureus ATCC 29213 assessed as bactericidal at 2 times MIC in 24 hrs by time kill study; type: functional, organism-based; how it was run: as §1
[23] = test system: Streptococcus pyogenes; experiment: Antimicrobial activity against Streptococcus pyogenes 117-1612A after passaging with CEM-101 by broth microdilution method; type: functional; how it was run: as §2
[24] = test system: Enterococcus faecium; experiment: Antimicrobial activity against Enterococcus faecium 067- after passaging with CEM-101 by broth microdilution method; type: functional; how it was run: as §2
[25] = test system: Staphylococcus epidermidis; experiment: Antimicrobial activity against Staphylococcus epidermidis 095-2777A by broth microdilution method
[26] = test system: Streptococcus pyogenes; experiment: Antimicrobial activity against Streptococcus pyogenes 088-11708A after passaging with CEM-101 by broth microdilution method; type: functional; how it was run: as §2
[27] = test system: Staphylococcus aureus; experiment: Antibacterial activity against Staphylococcus aureus ATCC 29213 assessed as log cell killing at 8 times MIC in 24 hrs by time kill study; type: functional; how it was run: as §1
[28] = test system: Streptococcus pneumoniae; experiment: Antibacterial activity against Streptococcus pneumoniae 241B assessed as bacteriostatic by time kill study; type: functional, organism-based; how it was run: as §1
[29] = test system: Streptococcus pneumoniae; experiment: Antimicrobial activity against Streptococcus pneumoniae 127-2273B after passaging with CEM-101 by broth microdilution method; type: functional; how it was run: as §2
[30] = test system: Streptococcus pyogenes; experiment: Antibacterial activity against Streptococcus pyogenes 088-11708A assessed as bactericidal at 2 times MIC in 24 hrs by time kill study; type: functional, organism-based; how it was run: as §1
[31] = test system: Staphylococcus epidermidis; experiment: Antibacterial activity against Staphylococcus epidermidis 2777A assessed as bactericidal at 8 times MIC in 24 hrs by time kill study
[32] = test system: Enterococcus faecalis; experiment: Antimicrobial activity against Enterococcus faecalis ATCC 29212 after passaging with CEM-101 by broth microdilution method; type: functional; how it was run: as §2
[33] = test system: Streptococcus mitis; experiment: Antimicrobial activity against Streptococcus mitis 112-1885A after passaging with CEM-101 by broth microdilution method; type: functional; how it was run: as §2
[34] = test system: Moraxella catarrhalis; experiment: Antimicrobial activity against Moraxella catarrhalis 117-10142A after passaging with CEM-101 by broth microdilution method; type: functional; how it was run: as §2
[35] = test system: Staphylococcus aureus; experiment: Antimicrobial activity against Staphylococcus aureus NRS384 after passaging with CEM-101 by broth microdilution method; type: functional; how it was run: as §2
[36] = test system: Staphylococcus aureus; experiment: Antimicrobial activity against Staphylococcus aureus 117-472D after passaging with CEM-101 by broth microdilution method; type: functional; how it was run: as §2
[37] = test system: Streptococcus pneumoniae; experiment: Antibacterial activity against Streptococcus pneumoniae ATCC 49619 assessed as log cell killing at 8 times MIC in 24 hrs by time kill study; type: functional; how it was run: as §1
[38] = test system: Streptococcus pyogenes; experiment: Antibacterial activity against Streptococcus pyogenes assessed as log cell killing at 8 times MIC in 24 hrs by time kill study; type: functional; how it was run: as §1
[39] = test system: Enterococcus faecalis; experiment: Antimicrobial activity against Enterococcus faecalis 061-6556A after passaging with CEM-101 by broth microdilution method; type: functional; how it was run: as §2
[40] = test system: Staphylococcus haemolyticus; experiment: Antimicrobial activity against Staphylococcus haemolyticus 064-4090A after passaging with CEM-101 by broth microdilution method; type: functional; how it was run: as §2
[41] = test system: Staphylococcus aureus; experiment: Antimicrobial activity against Staphylococcus aureus 004-573D after passaging with CEM-101 by broth microdilution method; type: functional; how it was run: as §2
[42] = test system: Staphylococcus epidermidis; experiment: Antibacterial activity against Staphylococcus epidermidis 2777A assessed as bactericidal at 2 times MIC in 24 hrs by time kill study
[43] = test system: Streptococcus mitis; experiment: Antimicrobial activity against Streptococcus mitis 051-4933A after passaging with CEM-101 by broth microdilution method; type: functional; how it was run: as §2
[44] = test system: Haemophilus influenzae; experiment: Antimicrobial activity against Haemophilus influenzae ATCC 49247 after passaging with CEM-101 by broth microdilution method; type: functional; how it was run: as §2
[45] = test system: Streptococcus pneumoniae; experiment: Antimicrobial activity against Streptococcus pneumoniae 063-1085A after passaging with CEM-101 by broth microdilution method; type: functional; how it was run: as §2
[46] = test system: Streptococcus pyogenes; experiment: Antibacterial activity against Streptococcus pyogenes 088-11708A assessed as bactericidal at 4 times MIC in 24 hrs by time kill study; type: functional, organism-based; how it was run: as §1

CC[C@H]1OC(=O)[C@H](C)C(=O)[C@H](C)[C@@H](O[C@@H]2O[C@H](C)C[C@H](N(C)C)[C@H]2O)[C@](C)(OC)C[C@@H](C)C(=O)[C@H](C)[C@H]2N(CCCCn3cnc(-c4cccnc4)c3)C(=O)O[C@]12C
active: Activity [1] | Activity [2] | Activity [3] | Activity [4] | Activity [5]

CC[C@H]1OC(=O)[C@H](C)[C@@H](O[C@H]2C[C@@](C)(OC)[C@@H](O)[C@H](C)O2)[C@H](C)[C@@H](O[C@@H]2O[C@H](C)C[C@H](N(C)C)[C@H]2O)[C@](C)(O)C[C@@H](C)C(=O)[C@H](C)[C@@H](O)[C@]1(C)O
active: Activity [1] | Activity [6] | Activity [7] | Activity [8] | Activity [9]

CC[C@H]1OC(=O)[C@H](C)[C@@H](O[C@H]2C[C@@](C)(OC)[C@@H](O)[C@H](C)O2)[C@H](C)[C@@H](O[C@@H]2O[C@H](C)C[C@H](N(C)C)[C@H]2O)[C@](C)(OC)C[C@@H](C)C(=O)[C@H](C)[C@@H](O)[C@]1(C)O [CLARITHROMYCIN]
Active: Activity [1]

CC[C@H]1OC(=O)[C@@](C)(F)C(=O)[C@H](C)[C@@H](O[C@@H]2O[C@H](C)C[C@H](N(C)C)[C@H]2O)[C@](C)(OC)C[C@@H](C)C(=O)[C@H](C)[C@H]2N(CCCCn3cc(-c4cccc(N)c4)nn3)C(=O)O[C@]12C [SOLITHROMYCIN]
0.03 µg/mL: MIC [32]
8 ng/mL: MIC [18]
≤ 8 ng/mL: MIC [33]
>=3 log10CFU/ml: Activity [16] | Activity [27] | Activity [37] | Activity [38]
active: Activity [10] | Activity [12] | Activity [14] | Activity [1] | Activity [19] | Activity [22] | Activity [28] | Activity [30] | Activity [31] | Activity [42] | Activity [46]
0.06 µg/mL: MIC [21] | MIC [24] | MIC [26] | MIC [29] | MIC [39]
1 µg/mL: MIC [20]
0.12 µg/mL: MIC [13] | MIC [17] | MIC [25] | MIC [34] | MIC [35] | MIC [36] | MIC [40] | MIC [41] | MIC [43]
0.015 µg/mL: MIC [11] | MIC [23] | MIC [45]
2 µg/mL: MIC [15] | MIC [44]
